Source: ChEMBL document CHEMBL1133763, “Synthesis and immunosuppressive activity of novel prodigiosin derivatives” (J Med Chem, 2000)
Values after ≈ are worked out from the molar mass of the structure shown.

What was measured:
[1] = tested on: B16; experiment: Cytotoxicity, ability to inhibit viability of murine resting lymphocytes, murine B16 melanoma cells and human K562 erythroleukemia cells by 50% by […]; type: functional, cell-based; settings: Mus musculus
In short: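 Murine resting lymphocytes (4 × 10^5 cells/well), murine B16 melanoma and human K562 cells (1 × 10^5 cells/well each) seeded in triplicate with a range of compound concentrations in complete RPMI 1640 (10% inactivated FCS); DMSO stocks at 2 mg/mL diluted at use. MTT added for last 4 h of 48 h culture; formazan dissolved in HCl–2-propanol, OD 570/690 nm; IC50 from % inhibition versus control.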

[2] = species on record: Mus musculus; experiment: The concentration inhibiting 50% cell proliferation of murine Splenocytes induced by the mitogen Concanavalin A of mice; type: functional
In short: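 Spleens from C57Bl/6 mice; splenocytes at 4 × 10^5 cells/well in triplicate with Con A 1.7 µg/mL and varying compound concentrations in complete RPMI 1640. 72 h at 37 °C, 5% CO2; [3H]thymidine 0.2 µCi/well during final 18 h; uptake counted by scintillation. IC50 from % inhibition of cpm versus control; mean ± SD of ≥3 experiments.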

[3] = tested on: B16; experiment: Selectivity index was evaluated; type: functional, Mus musculus
In short: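 Ratio of mean IC50 for MTT viability in K562, B16 and resting lymphocytes (averaged over the three) to IC50 for Con A-stimulated splenocyte proliferation.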

[4] = tested on: Mus musculus; experiment: Dose able to reduce by 50% the thickness increase compared to controls by DTH Assay on mice after daily dose by ip route for 6 days; type: functional; settings: 144 h
In short: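 Female C57Bl/6 mice, 8-9 weeks, primed iv with 1 × 105 SRBC in saline; footpad challenge 5 days later with 1 × 108 SRBC. Compound in Cremophor ELP/ethanol (6.5:3.5) given ip daily for 6 days from priming day at several doses. Footpad swelling by dial micrometer 24 h post-challenge; ED50 = dose halving swelling increase; 10 animals/group, ≥3 experiments.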

[5] = tested on: Mus musculus; experiment: The Toxicity of compound was measured by DTH Assay on mice after giving compound daily by ip route for 6 days at different doses; type: organism-based; settings: in vivo, 144 h
In short: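 Female C57Bl/6 mice, 8-9 weeks old, were primed iv with 1 × 10^5 SRBC and challenged in the footpad with 1 × 10^8 SRBC five days later. Compound in Cremophor ELP/ethanol (6.5:3.5 v:v) was given ip daily for 6 days from priming. Value is the minimal daily dose causing weight loss, hair ruffling or occasionally death, as mean ± SD of ≥3 experiments, 10 mice/group.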

SMILES | IC50 [1] [µg/mL] | IC50 [2] [µg/mL] | Selectivity index [3] | ED50 [4] [mg/kg] | Toxicity [5] [mg/kg]
COc1cc(-c2ccc[nH]2)[nH]c1/C=C1/C=C2CCCCC2=N1 | 0.12 (≈ 0.409 µM) | 0.0185 (≈ 0.0631 µM) | 6 |  | 
COc1cc(-c2ccc[nH]2)[nH]c1/C=C1/C=CC(CCCCCCCC#N)=N1 | 0.235 (≈ 0.648 µM) | 0.0162 (≈ 0.0447 µM) | 14 |  | 
C1=C/C(=C/c2[nH]c(-c3ccc[nH]3)cc2OCc2ccccc2)N=C1CC1CCCCC1 | 0.151 (≈ 0.367 µM) | 0.0021 (≈ 0.0051 µM) | 72 |  | 
CCCCCCCCCCC1=N/C(=C\c2[nH]c(-c3ccc[nH]3)cc2OCc2ccccc2)C=C1 | 0.97 (≈ 2.13 µM) | 0.013 (≈ 0.0285 µM) | 75 |  | 
CCCCCCCCCCCC1=N/C(=C\c2[nH]c(-c3cc4ccccc4[nH]3)cc2OC)C=C1 | > 1 | 0.25 (≈ 0.564 µM) |  |  | 
CCCCCCCCCCCC1=N/C(=C\c2[nH]c(-c3cc4cc(OC)ccc4[nH]3)cc2OC)C=C1 | > 1 | 0.128 (≈ 0.27 µM) |  |  | 
CCCCCCCCCCCC1=N/C(=C\c2[nH]c(-c3ccc[nH]3)cc2OCCC)C=C1 | 0.322 (≈ 0.764 µM) | 0.0056 (≈ 0.0133 µM) | 58 | 1 | 2
CCCCCCCCCCCC1=N/C(=C\c2[nH]c(-c3cccs3)cc2OCc2ccccc2)C=C1 | > 1 | > 1 |  |  | 
CC1=N/C(=C\c2[nH]c(-c3ccc[nH]3)cc2OCc2ccccc2)C=C1 | 0.083 (≈ 0.252 µM) | 0.0079 (≈ 0.024 µM) | 10 |  | 
COc1cc(-c2ccc[nH]2)[nH]c1/C=C1/C=CC(CCCCCC(=O)N2CCOCC2)=N1 | > 1 | > 1 |  |  | 
CCCCCCCCCCCC1=N/C(=C\c2[nH]c(-n3cncn3)cc2OC)C=C1 | > 1 | > 1 |  |  | 
COc1cc(-c2ccc[nH]2)[nH]c1/C=C1/C=CC(CCCCCCO)=N1 | 0.787 (≈ 2.32 µM) | 0.0564 (≈ 0.166 µM) | 14 |  | 
CCCCCCCCCCCCCC1=N/C(=C\c2[nH]c(-c3ccc[nH]3)cc2OC)C=C1 | 0.282 (≈ 0.669 µM) | 0.0014 (≈ 0.00332 µM) | 201 | 0.8 | 1.5
CCCCCCCC1=N/C(=C\c2[nH]c(-c3ccc[nH]3)cc2OC)C=C1 |  | 0.0056 (≈ 0.0166 µM) | 29 |  | 
COc1cc(-c2ccc[nH]2)[nH]c1/C=C1/C=CC(CCCCCCF)=N1 | 0.172 (≈ 0.504 µM) | 0.0074 (≈ 0.0217 µM) | 23 |  | 
COC(=O)CCCCCC1=N/C(=C\c2[nH]c(-c3ccc[nH]3)cc2OC)C=C1 | > 1 | > 1 |  |  | 
CCCCCCCCCCCC1=N/C(=C\c2ccc(-c3ccc[nH]3)[nH]2)C=C1 | 1.22 (≈ 3.34 µM) | 0.4 (≈ 1.1 µM) | 3 |  | 
CCCCCCCC1=N/C(=C\c2[nH]c(-c3ccc[nH]3)cc2OCc2ccccc2)C=C1 | 0.178 (≈ 0.43 µM) | 0.0036 (≈ 0.0087 µM) | 49 |  | 
CCCCCCCCCCCC1=N/C(=C\c2[nH]c(-c3ccc[nH]3)cc2OCc2ccccc2)C=C1 | 3.74 (≈ 7.96 µM) | 0.0242 (≈ 0.0515 µM) | 155 | 1.1 | 5
C1=C/C(=C/c2[nH]c(-c3ccc[nH]3)cc2OCc2ccccc2)N=C1Cc1ccccc1 | 0.279 (≈ 0.688 µM) | 0.0065 (≈ 0.016 µM) | 43 |  | 

SMILES | IC50 [1] [µg/mL] | IC50 [2] [µg/mL] | Selectivity index [3] | ED50 [4] [mg/kg] | Toxicity [5] [mg/kg]
CCCCCCCCCCCC1=N/C(=C\c2[nH]c(C(=O)NCC)cc2OC)C=C1 | > 1 | > 1 |  |  | 
CCCCCCCCCCCC1=N/C(=C\c2[nH]c(-c3ccc[nH]3)cc2OC)C=C1 [UNDECYLPRODIGININE] | 0.106 (≈ 0.269 µM) | 0.002 (≈ 0.00508 µM) |  | 0.6 | 1
CCCCCCCCCCCC1=N/C(=C\c2[nH]c(-c3ccc[nH]3)cc2OCCCC)C=C1 | 1.51 (≈ 3.47 µM) |  | 133 | 1.5 | 3
CCCCCCCCCCCC1=N/C(=C\c2[nH]c(-c3ccccc3)cc2OC)C=C1 | > 1 | > 1 |  |  | 
COc1cc(-c2ccc[nH]2)[nH]c1/C=C1/C=CC(CCCCCCCCCCC(=O)O)=N1 | > 1 | > 1 |  |  | 
CCCCCCCCCCCC1=N/C(=C\c2[nH]c(-c3ccc[nH]3)cc2OCC)C=C1 | 0.193 (≈ 0.474 µM) | 0.0018 (≈ 0.00442 µM) | 107 | 1.2 | 2
CCCCCCCCCCCC1=N/C(=C\c2[nH]c(-c3ccc[nH]3)cc2O)C=C1 | > 1 | > 1 |  |  | 
CCCCCC1=N/C(=C\c2[nH]c(-c3ccc[nH]3)cc2OC)C=C1 | 0.079 (≈ 0.255 µM) | 0.02 (≈ 0.0646 µM) | 4 |  | 
CCCCCCCCCCCC1=N/C(=C\c2[nH]c(-c3cc4cc(Cl)ccc4[nH]3)cc2OC)C=C1 | > 1 | > 1 |  |  | 
COc1cc(-c2ccc[nH]2)[nH]c1/C=C1/C=CC(CCCCCC(=O)O)=N1 | > 1 | > 1 |  |  | 
CCCCCCCCCCCC1=N/C(=C\c2[nH]c(-c3ccc[nH]3)cc2OC(C)C)C=C1 | 0.282 (≈ 0.669 µM) | 0.0026 (≈ 0.00617 µM) | 108 |  | 
COc1cc(-c2ccc[nH]2)[nH]c1/C=C1/C=CC(CCc2ccccc2)=N1 | 0.299 (≈ 0.871 µM) | 0.0075 (≈ 0.0218 µM) | 40 |  | 
CC1=N/C(=C\c2[nH]c(-c3ccc(C)[nH]3)cc2OCc2ccccc2)C=C1 | 0.077 (≈ 0.224 µM) | 0.0041 (≈ 0.0119 µM) |  |  | 
CCCCCCCCCCCCCCCC1=N/C(=C\c2[nH]c(-c3ccc[nH]3)cc2OC)C=C1 | 1.24 (≈ 2.75 µM) | 0.0163 (≈ 0.0362 µM) | 76 |  | 
CCCCCCCCCCC1=N/C(=C\c2[nH]c(-c3ccc[nH]3)cc2OC)C=C1 | 0.156 (≈ 0.411 µM) | 0.0018 (≈ 0.00474 µM) | 87 |  | 
CCCCCCCCCCCCCC1=N/C(=C\c2[nH]c(-c3ccc[nH]3)cc2OCc2ccccc2)C=C1 | 2.78 (≈ 5.59 µM) | 0.262 (≈ 0.526 µM) | 11 |  | 
CCCCCCCCCCCC1=N/C(=C\c2[nH]c(-c3ccc(C(C)=O)[nH]3)cc2OC)C=C1 | > 1 | 0.1 (≈ 0.23 µM) |  |  | 
CCCCCC1=N/C(=C\c2[nH]c(-c3ccc[nH]3)cc2OCc2ccccc2)C=C1 | 0.083 (≈ 0.215 µM) | 0.0049 (≈ 0.0127 µM) | 17 |  | 
C1=C(OCc2ccccc2)/C(=C/c2ccc[nH]2)N=C1c1ccc[nH]1 | 0.181 (≈ 0.574 µM) | 0.0153 (≈ 0.0485 µM) | 12 |  | 
